{"source": "ChEMBL document CHEMBL4033712", "about": "“Synthesis and biological evaluation of new C-12(α/β)-(N-) sulfamoyl-phenylamino-14-deoxy-andrographolide derivatives as potent anti-cancer agents” (Bioorg Med Chem Lett, 2017)", "format_in_all_cases": "functional", "key": {"M14": {"tested_on": "M14", "assay": "Anticancer activity against human M14 cells assessed as cell growth at 10 uM after 48 hrs by sulforhodamine B assay relative to control", "details": "M14, 48 h, read-out: Activity", "outline": "(§1)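 Single-dose NCI-60 panel screen: compound added at 10 µM and the culture incubated 48 h. The end point was read by protein staining with sulforhodamine B. The value is percent growth of treated cells relative to untreated control cells, reported as a mean graph across the panel.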"}, "BT-549": {"tested_on": "BT-549", "assay": "Growth inhibition of human BT549 cells incubated for 48 hrs by sulforhodamine B assay", "details": "BT-549, 48 h", "outline": "(§2)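 NCI-60 five-dose screen at 0.01, 0.1, 1, 10 and 100 µM, 48 h incubation, sulforhodamine B end point. GI50 (50% decrease in net growth), TGI (total growth inhibition) and LC50 (net 50% loss of initial cells) taken from log concentration versus % growth inhibition curves.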"}, "NCI-H23": {"tested_on": "NCI-H23", "assay": "Anticancer activity against human NCI-H23 cells assessed as cell growth at 10 uM after 48 hrs by sulforhodamine B assay relative to control", "details": "NCI-H23, 48 h, read-out: Activity", "outline": "as §1"}, "LOX IMVI": {"tested_on": "LOX IMVI", "assay": "Anticancer activity against human LOXIMVI cells assessed as cell growth at 10 uM after 48 hrs by sulforhodamine B assay relative to control", "details": "read-out: Activity", "outline": "as §1"}, "UACC-62": {"tested_on": "UACC-62", "assay": "Anticancer activity against human UACC62 cells assessed as cell growth at 10 uM after 48 hrs by sulforhodamine B assay relative to control", "details": "UACC-62, 48 h, read-out: Activity", "outline": "(§3)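 NCI-60 single-dose screen: compound added at 10 µM, cultures incubated 48 h. End point by sulforhodamine B protein-binding dye. Value reported as percent growth of treated cells relative to untreated control cells.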"}, "OVCAR-5": {"tested_on": "OVCAR-5", "assay": "Anticancer activity against human OVCAR5 cells assessed as cell growth at 10 uM after 48 hrs by sulforhodamine B assay relative to control", "details": "OVCAR-5, 48 h, read-out: Activity", "outline": "as §1"}, "SNB-75": {"tested_on": "SNB-75", "assay": "Anticancer activity against human SNB75 cells assessed as cell growth at 10 uM after 48 hrs by sulforhodamine B assay relative to control", "details": "SNB-75, 48 h, read-out: Activity", "outline": "as §3"}, "HOP-92": {"tested_on": "HOP-92", "assay": "Growth inhibition of human HOP92 cells incubated for 48 hrs by sulforhodamine B assay", "details": "HOP-92, 48 h", "outline": "as §2"}, "NCI/ADR-RES": {"tested_on": "NCI/ADR-RES", "assay": "Anticancer activity against human NCI/ADR-RES cells assessed as cell growth at 10 uM after 48 hrs by sulforhodamine B assay relative to control", "details": "read-out: Activity", "outline": "as §1"}, "HCT-116": {"tested_on": "HCT-116", "assay": "Anticancer activity against human HCT116 cells assessed as cell growth at 10 uM after 48 hrs by sulforhodamine B assay relative to control", "details": "HCT-116, 48 h, read-out: Activity", "outline": "as §1"}, "TK-10": {"tested_on": "TK-10", "assay": "Anticancer activity against human TK10 cells assessed as cell growth at 10 uM after 48 hrs by sulforhodamine B assay relative to control", "details": "TK-10, 48 h, read-out: Activity", "outline": "as §3"}, "Malme-3M": {"tested_on": "Malme-3M", "assay": "Anticancer activity against human MALME-3M cells assessed as cell growth at 10 uM after 48 hrs by sulforhodamine B assay relative to control", "details": "read-out: Activity", "outline": "as §1"}, "786-0": {"tested_on": "786-0", "assay": "Anticancer activity against human 786-0 cells assessed as cell growth at 10 uM after 48 hrs by sulforhodamine B assay relative to control", "details": "786-0, 48 h, read-out: Activity", "outline": "as §1"}, "OVCAR-4": {"tested_on": "OVCAR-4", "assay": "Anticancer activity against human OVCAR4 cells assessed as cell growth at 10 uM after 48 hrs by sulforhodamine B assay relative to control", "details": "OVCAR-4, 48 h, read-out: Activity", "outline": "as §1"}, "HL-60(TB)": {"tested_on": "HL-60(TB)", "assay": "Anticancer activity against human HL-60(TB) cells assessed as cell growth at 10 uM after 48 hrs by sulforhodamine B assay relative to control", "details": "HL-60, 48 h, read-out: Activity", "outline": "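NCI-60 human tumour panel single-dose screen: cells exposed to 10 µM compound for 48 h. Growth end point read with sulforhodamine B protein-binding dye. Expressed as percent growth of treated cells versus untreated control cells.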"}, "IGROV-1": {"tested_on": "IGROV-1", "assay": "Anticancer activity against human IGROV1 cells assessed as cell growth at 10 uM after 48 hrs by sulforhodamine B assay relative to control", "details": "IGROV-1, 48 h, read-out: Activity", "outline": "as §1"}, "Hs-578T [1]": {"tested_on": "Hs-578T", "assay": "Anticancer activity against human Hs 578T cells assessed as cell growth at 10 uM after 48 hrs by sulforhodamine B assay relative to control", "details": "read-out: Activity", "outline": "as §1"}, "A498": {"tested_on": "A498", "assay": "Anticancer activity against human A498 cells assessed as cell growth at 10 uM after 48 hrs by sulforhodamine B assay relative to control", "details": "A498, 48 h, read-out: Activity", "outline": "as §1"}, "MOLT-4": {"tested_on": "MOLT-4", "assay": "Anticancer activity against human MOLT4 cells assessed as cell growth at 10 uM after 48 hrs by sulforhodamine B assay relative to control", "details": "MOLT-4, 48 h, read-out: Activity", "outline": "as §1"}, "EKVX": {"tested_on": "EKVX", "assay": "Anticancer activity against human EKVX cells assessed as cell growth at 10 uM after 48 hrs by sulforhodamine B assay relative to control", "details": "read-out: Activity", "outline": "as §1"}, "SF-295": {"tested_on": "SF-295", "assay": "Anticancer activity against human SF295 cells assessed as cell growth at 10 uM after 48 hrs by sulforhodamine B assay relative to control", "details": "SF-295, 48 h, read-out: Activity", "outline": "as §1"}, "RPMI-8226": {"tested_on": "RPMI-8226", "assay": "Anticancer activity against human RPMI8226 cells assessed as cell growth at 10 uM after 48 hrs by sulforhodamine B assay relative to control", "details": "RPMI-8226, 48 h, read-out: Activity", "outline": "as §1"}, "NCI-H322M": {"tested_on": "NCI-H322M", "assay": "Anticancer activity against human NCI-H322M cells assessed as cell growth at 10 uM after 48 hrs by sulforhodamine B assay relative to control", "details": "read-out: Activity", "outline": "as §1"}, "KM12": {"tested_on": "KM12", "assay": "Anticancer activity against human KM12 cells assessed as cell growth at 10 uM after 48 hrs by sulforhodamine B assay relative to control", "details": "KM12, 48 h, read-out: Activity", "outline": "as §1"}, "HOP-62": {"tested_on": "HOP-62", "assay": "Anticancer activity against human HOP62 cells assessed as cell growth at 10 uM after 48 hrs by sulforhodamine B assay relative to control", "details": "HOP-62, 48 h, read-out: Activity", "outline": "as §1"}, "Hs-578T [2]": {"tested_on": "Hs-578T", "assay": "Growth inhibition of human Hs 578T cells incubated for 48 hrs by sulforhodamine B assay", "outline": "as §2"}, "RXF 393": {"tested_on": "RXF 393", "assay": "Anticancer activity against human RXF393 cells assessed as cell growth at 10 uM after 48 hrs by sulforhodamine B assay relative to control", "details": "RXF 393, 48 h, read-out: Activity", "outline": "as §1"}, "K562": {"tested_on": "K562", "assay": "Anticancer activity against human K562 cells assessed as cell growth at 10 uM after 48 hrs by sulforhodamine B assay relative to control", "details": "K562, 48 h, read-out: Activity", "outline": "as §1"}, "A549": {"tested_on": "A549", "assay": "Anticancer activity against human A549/ATCC cells assessed as cell growth at 10 uM after 48 hrs by sulforhodamine B assay relative to control", "details": "A549, 48 h, read-out: Activity", "outline": "as §1"}, "[3]": {"details": "read-out: LC50 (the source's name)"}}, "data": [{"smiles": "C=C1CC[C@@H]2[C@](C)(COC(C)=O)[C@H](OC(C)=O)CC[C@@]2(C)[C@H]1CC(Nc1ccc(S(=O)(=O)Nc2ccc(Cl)nn2)cc1)C1=CCOC1=O", "note": "(stereo not given in full)", "values": [{"measurement": "growth at 10 µM", "setting": "M14", "result": 10.7, "unit": "%"}, {"measurement": "GI50", "setting": "BT-549", "result": 1.58, "unit": "µM"}, {"measurement": "TGI", "setting": "BT-549", "result": 3.14, "unit": "µM"}, {"measurement": "CC50", "setting": "BT-549; [3]", "result": 6.28, "unit": "µM"}, {"measurement": "growth at 10 µM", "setting": "NCI-H23", "result": 58.2, "unit": "%"}, {"measurement": "growth at 10 µM", "setting": "LOX IMVI", "result": -84.6, "unit": "%"}, {"measurement": "growth at 10 µM", "setting": "UACC-62", "result": -50, "unit": "%"}, {"measurement": "growth at 10 µM", "setting": "OVCAR-5", "result": 44.6, "unit": "%"}, {"measurement": "growth at 10 µM", "setting": "SNB-75", "result": 25.2, "unit": "%"}, {"measurement": "GI50", "setting": "HOP-92", "result": 2.7, "unit": "µM"}, {"measurement": "TGI", "setting": "HOP-92", "result": 7.89, "unit": "µM"}, {"measurement": "CC50", "setting": "HOP-92; [3]", "result": 27.5, "unit": "µM"}, {"measurement": "growth at 10 µM", "setting": "NCI/ADR-RES", "result": 16.7, "unit": "%"}, {"measurement": "growth at 10 µM", "setting": "HCT-116", "result": -34.1, "unit": "%"}, {"measurement": "growth at 10 µM", "setting": "TK-10", "result": 69.8, "unit": "%"}, {"measurement": "growth at 10 µM", "setting": "Malme-3M", "result": 55.3, "unit": "%"}, {"measurement": "growth at 10 µM", "setting": "786-0", "result": 58.8, "unit": "%"}, {"measurement": "growth at 10 µM", "setting": "OVCAR-4", "result": 30.9, "unit": "%"}, {"measurement": "growth at 10 µM", "setting": "HL-60(TB)", "result": -17.5, "unit": "%"}, {"measurement": "growth at 10 µM", "setting": "IGROV-1", "result": 43.3, "unit": "%"}, {"measurement": "growth at 10 µM", "setting": "Hs-578T [1]", "result": 75.6, "unit": "%"}, {"measurement": "growth at 10 µM", "setting": "A498", "result": 89, "unit": "%"}, {"measurement": "growth at 10 µM", "setting": "MOLT-4", "result": 0.4, "unit": "%"}, {"measurement": "growth at 10 µM", "setting": "EKVX", "result": 87.3, "unit": "%"}, {"measurement": "growth at 10 µM", "setting": "SF-295", "result": 92.8, "unit": "%"}, {"measurement": "growth at 10 µM", "setting": "RPMI-8226", "result": -19.2, "unit": "%"}, {"measurement": "growth at 10 µM", "setting": "NCI-H322M", "result": 57, "unit": "%"}, {"measurement": "growth at 10 µM", "setting": "KM12", "result": 27, "unit": "%"}, {"measurement": "growth at 10 µM", "setting": "HOP-62", "result": 47.9, "unit": "%"}, {"measurement": "GI50", "setting": "Hs-578T [2]", "result": 6.17, "unit": "µM"}, {"measurement": "LC50", "setting": "Hs-578T [2]", "result": "> 100", "unit": "µM"}, {"measurement": "TGI", "setting": "Hs-578T [2]", "result": "> 100", "unit": "µM"}, {"measurement": "growth at 10 µM", "setting": "RXF 393", "result": -13.4, "unit": "%"}, {"measurement": "growth at 10 µM", "setting": "K562", "result": 6.81, "unit": "%"}, {"measurement": "growth at 10 µM", "setting": "A549", "result": 61.6, "unit": "%"}]}]}
